# Calls of active or inactive are those of the source. No cut-off for these calls is given here.
# Legend:
# [1] = test system: U2OS; assay: Induction of telomeric G-quadruplex DNA formation in human U2OS cells assessed as increase in co-localization of BG4/TRF2 foci per nucleus at 2 uM after 24 hrs by DAPI staining-based double immunofluorescence method; assay type: cell-based
# How it was run: (§1)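 Cells were treated 24 h with 2 µM compound or 0.1% DMSO, then fixed (4% paraformaldehyde), permeabilized (0.5% Triton X-100) and blocked (5% goat serum). Staining used BG4 (80 ng/µL, 37 °C 3 h) with anti-FLAG, and/or γ-H2AX, TRF2 or POT1 antibodies at 4 °C overnight. Alexa 488/555 secondaries and DAPI followed. Foci or co-localized foci per nucleus were counted by confocal microscopy; mean ± SEM, two-tailed unpaired t test.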
# [2] = test system: SiHa; assay: Antitumor activity against human SiHa cells xenografted in BALB/C-nu/nu mouse assessed as tumor growth inhibition at 10 mg/kg, ip administered daily for 3 weeks measured post last dose relative to vehicle-treated control; assay type: functional; details: 504 h, read-out: TGI
# How it was run: (§2)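 SiHa cells (1×10^7 per 100 µL, serum-free DMEM) were injected subcutaneously. Grown tumors were divided into pieces and implanted into BALB/C-nu/nu mice. Caliper volume (1/2 × L × W²) and body weight were recorded daily; tumors were weighed at the end.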
# [3] = test system: Quadruplex DNA; assay: Stabilization of telomeric G-quadruplex DNA in human SiHa cells assessed as increase in phosphorylated ATR expression after 48 hrs by Western blot method; assay type: cell-based
# How it was run: (§3)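 SiHa cells were treated with compound for 48 h and lysed in RIPA buffer. 20 µg protein was run on 10% SDS-PAGE and transferred to PVDF. Blots were blocked in 3% BSA, probed with primary antibodies (1:1,000, 4 °C 16 h) for p-ATR, p-CHK1 and p-P53, then secondaries (1:2,000, 2 h at room temperature).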
# [4] = test system: SiHa; assay: Antitumor activity against human SiHa cells xenografted in BALB/C-nu/nu mouse assessed as tumor growth inhibition at 20 mg/kg, ip administered daily for 3 weeks measured post last dose relative to vehicle-treated control; assay type: functional; details: 504 h, read-out: TGI; how it was run: as §2
# [5] = test system: Mus musculus; assay: Toxicity in BALB/C-nu/nu mouse xenografted with human SiHa cells assessed as decrease in body weight at 10 to 20 mg/kg, ip administered daily for 3 weeks measured everyday during compound dosing; assay type: organism-based; details: in vivo, 504 h; how it was run: as §2
# [6] = test system: HeLa; assay: Antiproliferative activity against human HeLa cells after 48 hrs by MTT assay; assay type: functional, cell-based
# How it was run: (§4)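 Cells seeded at 5.0×10^3 per well and exposed to a range of compound concentrations for 48 h. MTT (2.5 mg/mL solution) was then added for 4 h, formazan was dissolved in DMSO, and OD was read at 570 nm. HL-60 was grown in RPMI-1640 with 10% FBS, the other lines in DMEM with 10% FBS, at 37 °C and 5% CO2. Triplicates; IC50 taken from mean OD versus concentration curves.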
# [7] = test system: SiHa; assay: Induction of telomeric G-quadruplex DNA formation in human SiHa cells assessed as increase in colocalization of BG4/TRF2 foci per nucleus at 2 uM after 24 hrs by DAPI staining-based immunofluorescence method; assay type: cell-based; how it was run: as §1
# [8] = test system: SiHa; assay: Induction of apoptosis in human SiHa cells after 96 hrs by annexin V-FITC/propidium iodide staining-based flow cytometric method; assay type: functional, cell-based
# How it was run: (§5)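 SiHa cells were treated with compound or DMSO for 96 h, washed, resuspended in binding buffer, and stained with Annexin V-FITC and PI for 15 min in the dark. Apoptotic percentage was measured by flow cytometry; mean ± SEM.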
# [9] = Stabilization of F10T hairpin duplex DNA (unknown origin) assessed as change in melting temperature at 1 uM by FRET assay
# How it was run: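 FRET melting: 0.2 µM F21T or F10T (FAM/TAMRA-labelled), with or without 1.0 µM ligand, in 10 mM Tris-HCl pH 7.4 with 60 mM KCl. Excitation 470 nm, emission 530 nm, read every 1 °C from 37–99 °C at 1 °C/min with a 30 s hold. ΔTm = Tm(DNA+ligand) − Tm(DNA).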
# [10] = test system: Quadruplex DNA; assay: Stabilization of telomeric G-quadruplex DNA in human U2OS cells assessed as increase in BG4 foci per nucleus at 2 uM after 24 hrs by DAPI staining-based immunofluorescence method; assay type: cell-based; how it was run: as §1
# [11] = test system: HL-60; assay: Antiproliferative activity against human HL60 cells after 48 hrs by MTT assay; assay type: functional, cell-based; details: HL-60, 48 h; how it was run: as §4
# [12] = test system: Quadruplex DNA; assay: Stabilization of telomeric G-quadruplex DNA in human SiHa cells assessed as increase in phosphorylated p53 expression after 48 hrs by Western blot method; assay type: cell-based; how it was run: as §3
# [13] = biological target: Quadruplex DNA; assay: Binding affinity to HTG21 telomeric G-quadruplex DNA (unknown origin) by SPR method; assay type: nucleic-acid assay
# How it was run: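 SPR: biotinylated HTG21 or hairpin DNA (200 nM) was folded in 50 mM Tris-HCl pH 7.4 with 100 mM KCl and captured to about 1,000 RU on an NLC chip against a blank reference cell. Ligand at 0.625–40 µM was injected at 25 µL/min (400 s association, 300 s dissociation) at 25 °C. The chip was regenerated with 1 M KCl and blank sensorgrams were subtracted.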
# [14] = test system: SiHa; assay: Induction of apoptosis in human SiHa cells at 2 uM after 96 hrs by annexin V-FITC/propidium iodide staining-based flow cytometric method relative to control; assay type: functional; how it was run: as §5
# [15] = test system: Quadruplex DNA; assay: Stabilization of telomeric G-quadruplex DNA in human SiHa cells assessed as delocalization of POT1 from TRF2 foci at 2 uM after 24 hrs by DAPI staining-based double immunofluorescence method; assay type: cell-based; how it was run: as §1
# [16] = test system: Quadruplex DNA; assay: Stabilization of telomeric G-quadruplex DNA in human SiHa cells assessed as increase in BG4 foci per nucleus at 2 uM after 24 hrs by DAPI staining-based immunofluorescence method relative to control; assay type: cell-based; how it was run: as §1
# [17] = Inhibition of telomerase (unknown origin) by TRAP-LIG assay; parameters: species or system Homo sapiens
# [18] = test system: Quadruplex DNA; assay: Stabilization of telomeric G-quadruplex DNA in human SiHa cells assessed as induction of DNA damage response by measuring gamma-H2AX foci formation per nucleus at 2 uM after 24 hrs by DAPI staining-based immunofluorescence method relative to control; assay type: cell-based; how it was run: as §1
# [19] = test system: SiHa; assay: Antiproliferative activity against human SiHa cells assessed as decrease in colony formation at 0.125 to 0.5 uM after 12 days by crystal violet staining-based assay; assay type: functional, cell-based
smiles,measurement,setting,value
CN(C)CCCNc1cc2nc(/C=C3\C(=O)Nc4cc(N5CCN(C)CC5)ccc43)[nH]c(=O)c2cc1F,Activity,[1],Active
same,inhibition in vivo at 10 mg/kg,[2],29%
same,Activity,[3],Dose-dependent effect
same,inhibition in vivo at 20 mg/kg,[4],65.2%
same,Activity,[5],Non-Toxic
same,IC50,[6],3.8 µM
same,Activity,[7],Active
same,Activity,[8],Dose-dependent effect
same,ΔTm,[9],0.1 °C
same,Activity,[10],Active
same,IC50,[11],2.5 µM
same,Activity,[12],Dose-dependent effect
same,Kd,[13],8.1 µM
same,Activity,[14],60%
same,Activity,[15],Active
same,fold change (FC),[16],2
same,IC50,[17],9.6 µM
same,fold change (FC),[18],3
same,Activity,[19],Active
